From ChEMBL document CHEMBL4364314, “Design, synthesis and biological evaluation of 6-deoxy O-spiroketal C-arylglucosides as novel renal sodium-dependent glucose cotransporter 2 (SGLT2) inhibitors for the treatment of type 2 diabetes” (Eur J Med Chem, 2019)

Columns and labels:
[1] = Cmax in mouse at 10 mg/kg, po administered as single dose; type: ADME, organism-based; parameters: dose 10 mg/kg, route oral; conditions: in vivo
Outline: (§1)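 Mouse pharmacokinetics after a single intravenous dose of 2 mg/kg or a single oral dose of 10 mg/kg. Plasma parameters derived for each route; oral bioavailability calculated by comparing the two routes.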

Homo sapiens = species on record: Homo sapiens; experiment: Selectivity ratio of IC50 for human full length SGLT1 to IC50 for human full length SGLT2
Outline: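 Ratio of IC50 at hSGLT1 to IC50 at hSGLT2, both from the [14C]methyl-α-D-glucopyranoside uptake assay in stably transfected NIH3T3 cells.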

[2] = Volume of distribution at steady state in mouse at 2 mg/kg, iv administered as single dose; type: ADME, organism-based; conditions: in vivo, read-out: Vdss; outline: as §1
[3] = AUClast in mouse at 10 mg/kg, po administered as single dose; type: ADME, organism-based; parameters: dose 10 mg/kg, time 0 - last, route oral; conditions: in vivo; outline: as §1
Rattus norvegicus [4] = experiment: Effect on urine glucose excretion in Sprague-Dawley rat 1 mg/kg, po administered as single dose measured after 24 hrs assessed per 100 grams (reference value: 0.51 +/- 0.40 mg); type: functional
[5] = Mean residence time infinity in mouse at 10 mg/kg, po administered as single dose; type: ADME, organism-based; conditions: in vivo; outline: as §1
[6] = Mean residence time infinity in mouse at 2 mg/kg, iv administered as single dose; type: ADME, organism-based; conditions: in vivo; outline: as §1
[7] = biological target: T1, Sodium/glucose cotransporter 1 (Homo sapiens, UniProt P13866); experiment: Inhibition of human full length SGLT1 expressed in NIH3T3 cells measured after 1 hr in presence of [14C]-methyl-alpha -D-glucopyranoside by scintillation counter method; type: cell-based
T1 sequence (P13866 whole entry): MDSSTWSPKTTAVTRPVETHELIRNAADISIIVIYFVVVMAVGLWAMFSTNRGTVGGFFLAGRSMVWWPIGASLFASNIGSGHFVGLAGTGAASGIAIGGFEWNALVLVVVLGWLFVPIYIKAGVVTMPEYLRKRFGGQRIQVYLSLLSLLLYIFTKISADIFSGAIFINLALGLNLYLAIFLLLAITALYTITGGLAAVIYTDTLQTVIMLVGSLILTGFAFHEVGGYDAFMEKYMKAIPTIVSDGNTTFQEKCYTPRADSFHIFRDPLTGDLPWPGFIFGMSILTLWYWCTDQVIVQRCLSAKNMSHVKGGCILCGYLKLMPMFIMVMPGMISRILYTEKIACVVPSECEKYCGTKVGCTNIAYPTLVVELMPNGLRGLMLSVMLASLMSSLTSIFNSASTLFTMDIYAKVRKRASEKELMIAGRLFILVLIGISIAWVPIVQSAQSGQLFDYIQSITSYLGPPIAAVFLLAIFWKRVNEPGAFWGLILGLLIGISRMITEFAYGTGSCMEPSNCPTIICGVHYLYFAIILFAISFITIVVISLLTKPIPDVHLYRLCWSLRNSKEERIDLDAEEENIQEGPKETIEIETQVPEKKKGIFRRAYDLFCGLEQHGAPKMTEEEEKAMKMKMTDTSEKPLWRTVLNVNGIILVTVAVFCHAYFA
Outline: (§2)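 Stable NIH3T3 lines from retroviral transduction of full-length hSGLT1 or hSGLT2 (pBABE-puro, 8 µg/mL polybrene, puromycin 2 µg/mL selection for 2 weeks). Cells plated 2 days ahead, 2 mmol/L sodium butyrate added day 2. Read by scintillation counting. Compound-free buffer served as negative control, sodium-free N-methyl-glucamine buffer as blank.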

[8] = AUCinfinity in mouse at 2 mg/kg, iv administered as single dose; type: ADME, organism-based; parameters: dose 2 mg/kg, route intravenous, time infinity; conditions: in vivo; outline: as §1
Mus musculus [9] = experiment: Effect on urinary volume in C57BL/6J mouse at 1 mg/kg, po administered as single dose measured after 24 hrs (reference value: 1.24 +/- 0.45 mL); type: ADME, organism-based; conditions: in vivo
Mus musculus [10] = experiment: Hypoglycemic activity in orally dosed C57BL/6J mouse assessed as glucose tolerance improvement administered as single dose measured after 120 mins post glucose challenge by OGTT; type: functional, organism-based
Outline: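 Male mice fasted overnight (14 h), then gavaged with 1 or 3 mg/kg or vehicle (0.9% NaCl, 0.5% methyl cellulose); n = 8. Glucose 3 g/kg given by gavage 2 h later. Blood glucose taken at -120, 0, 15, 30, 60, 90 and 120 min. AUC0-2 h by trapezoidal rule; t-test against vehicle.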

[11] = Tmax in mouse at 10 mg/kg, po administered as single dose; type: ADME, organism-based; conditions: in vivo; outline: as §1
Mus musculus [12] = experiment: Effect on urine glucose concentration in C57BL/6J mouse at 1 mg/kg, po administered as single dose measured after 24 hrs by glucose oxidase method (reference value: 0.74 +/- 0.14 mmol/L); type: functional
Rattus norvegicus [13] = experiment: Effect on urine glucose concentration in Sprague-Dawley rat at 1 mg/kg, po administered as single dose measured after 24 hrs by glucose oxidase method (reference value: 0.28 +/- 0.16 mmol/L); type: functional
[14] = Oral bioavailability in mouse at 10 mg/kg administered as single dose; type: ADME, organism-based; conditions: in vivo; outline: as §1
[15] = Half-life in mouse at 2 mg/kg, iv administered as single dose; type: ADME, organism-based; conditions: in vivo; outline: as §1
[16] = Clearance in mouse at 2 mg/kg, iv administered as single dose; type: ADME, organism-based; conditions: in vivo; outline: as §1
[17] = AUCinfinity in mouse at 10 mg/kg, po administered as single dose; type: ADME, organism-based; parameters: dose 10 mg/kg, time infinity, route oral; conditions: in vivo; outline: as §1
Rattus norvegicus [18] = experiment: Effect on urinary volume in Sprague-Dawley rat at 1 mg/kg, po administered as single dose measured after 24 hrs (reference value: 24.17 +/- 7.11 mL); type: ADME, organism-based; conditions: in vivo
Mus musculus [19] = experiment: Effect on urine glucose excretion in C57BL/6J mouse at 1 mg/kg, po administered as single dose measured after 24 hrs assessed per 100 grams (reference value: 0.84 +/- 0.40 mg ); type: functional
[20] = biological target: T2, Sodium/glucose cotransporter 2 (Homo sapiens, UniProt P31639); experiment: Inhibition of human full length SGLT2 expressed in NIH3T3 cells measured after 1 hr in presence of [14C]-methyl-alpha -D-glucopyranoside by scintillation counter method; type: cell-based; outline: as §2
T2 sequence (P31639 whole entry): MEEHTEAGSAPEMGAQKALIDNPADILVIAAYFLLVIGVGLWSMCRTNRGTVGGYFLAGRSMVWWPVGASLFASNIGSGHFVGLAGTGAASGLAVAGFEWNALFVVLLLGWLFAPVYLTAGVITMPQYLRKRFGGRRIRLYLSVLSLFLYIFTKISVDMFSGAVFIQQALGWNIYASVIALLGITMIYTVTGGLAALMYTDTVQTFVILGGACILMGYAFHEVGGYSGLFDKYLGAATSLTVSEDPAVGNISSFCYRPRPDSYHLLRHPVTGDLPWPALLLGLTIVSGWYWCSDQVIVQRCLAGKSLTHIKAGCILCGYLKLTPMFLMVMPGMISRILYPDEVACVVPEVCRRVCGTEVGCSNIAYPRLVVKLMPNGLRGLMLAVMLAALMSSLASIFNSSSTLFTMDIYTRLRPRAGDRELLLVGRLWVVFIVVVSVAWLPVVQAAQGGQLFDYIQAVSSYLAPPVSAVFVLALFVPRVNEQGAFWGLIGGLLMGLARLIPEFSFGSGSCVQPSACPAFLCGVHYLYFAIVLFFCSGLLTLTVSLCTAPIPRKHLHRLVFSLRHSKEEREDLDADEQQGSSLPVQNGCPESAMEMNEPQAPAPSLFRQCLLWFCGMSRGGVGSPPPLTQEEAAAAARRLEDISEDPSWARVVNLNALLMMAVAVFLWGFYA

[21] = AUClast in mouse at 2 mg/kg, iv administered as single dose; type: ADME, organism-based; parameters: dose 2 mg/kg, route intravenous, time 0 - last; conditions: in vivo; outline: as §1
[22] = Half-life in mouse at 10 mg/kg, po administered as single dose; type: ADME, organism-based; conditions: in vivo; outline: as §1

- Cmax [1]: 740 ng/mL
- Ratio IC50 (Homo sapiens): 216
- Vd [2]: 10.1 L/kg
- AUC(0-t) [3]: 3010 ng·h/mL
- MRT inf [5]: 8.9 h
- MRT inf [6]: 13.1 h
- IC50 [7]: 1000 nM
- AUC(0-inf) [8]: 2320 ng·h/mL
- Activity (Mus musculus [9]): 1.21 mL
- Tmax [11]: 0.33 h
- bioavailability [14]: 53.4%
- half-life [15]: 10.8 h
- clearance [16]: 19.9 mL/min/kg
- AUC(0-inf) [17]: 5580 ng·h/mL
- Activity (Rattus norvegicus [18]): 24.67 mL
- IC50 [20]: 4.5 nM
- AUC(0-t) [21]: 1130 ng·h/mL
- half-life [22]: 5.95 h
Compound: CCc1ccc(Cc2cc3c(cc2C)CO[C@]32O[C@H](C)[C@@H](O)[C@H](O)[C@H]2O)s1
- Activity (Rattus norvegicus [4]): 134.23 mg
- Activity (Mus musculus [10]): Dose-dependent effect
- Activity (Mus musculus [12]): 92.99 mmol/L
- Activity (Rattus norvegicus [13]): 93.8 mmol/L
- Activity (Mus musculus [19]): 110.53 mg
